ChEMBL document CHEMBL4339192, “De Novo Designed Amphipathic α-Helical Antimicrobial Peptides Incorporating Dab and Dap Residues on the Polar Face To Treat the Gram-Negative Pathogen, Acinetobacter baumannii” (J Med Chem, 2019)
Where a SMILES comes first, the peptide text is derived from it. [ ]: non-standard residue; d: D form. Dab = NCC[C@H](N)C(=O)O

What was measured:
Acinetobacter baumannii [1] = assay: Antibacterial activity against Acinetobacter baumannii isolate 1002956 measured after 24 hrs by microtiter dilution method; type: functional; conditions: isolate 1002956, 24 h
Outline: (§1)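 Broth microdilution in Mueller-Hinton (MH) medium. […] Plates were incubated 24 h at 37 °C. MIC was the lowest peptide concentration that inhibited growth, based on three sets of replicates.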

Acinetobacter baumannii [2] = assay: Antibacterial activity against Acinetobacter baumannii isolate 1010282 measured after 24 hrs by microtiter dilution method; type: functional; conditions: isolate 1010282, 24 h; outline: as §1
Acinetobacter baumannii [3] = assay: Antibacterial activity against Acinetobacter baumannii 649 measured after 24 hrs in presence of 25% human serum by microtiter dilution method; type: functional; conditions: Acinetobacter baumannii, 649, 24 h
Outline: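 Blood strain 649 was tested by MH broth microdilution with and without 25% (v/v) human serum added to the medium. The test used a final inoculum of 5 × 10^5 cfu/mL and incubation at 37 °C. The ratio is the MIC in serum over the MIC in MH alone.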

[4] = Therapeutic index, ratio of HC50 for human RBC to MIC for polymyxin B/colistin-resistant Acinetobacter baumannii M89949; type: toxicity; conditions: human red blood cells, read-out: TI
Outline: (§2)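 T.I. = HC50/MIC. For HC50, peptide (quantified by amino acid analysis) was two-fold serially diluted over 12 concentrations up to 1000 μg/mL. It was incubated with 1% fresh human erythrocytes in PBS, pH 7.4, for 18 h at 37 °C. After 800g centrifugation, hemoglobin was read at 570 nm against water (100%) and no-peptide (0%) controls. HC50 came from a lysis-versus-concentration plot, average of 3 replicates.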

[5] = Therapeutic index, ratio of HC50 for human RBC to MIC for polymyxin B/colistin-resistant Acinetobacter baumannii M89963; type: toxicity; conditions: human red blood cells, read-out: TI; outline: as §2
Acinetobacter baumannii [6] = assay: Antibacterial activity against Acinetobacter baumannii isolate 963618 measured after 24 hrs by microtiter dilution method; type: functional; conditions: isolate 963618, 24 h; outline: as §1
[7] = Therapeutic index, ratio of HC50 for human RBC to MIC for polymyxin B/colistin-resistant Acinetobacter baumannii M89953; type: toxicity; conditions: human red blood cells, read-out: TI; outline: as §2
Acinetobacter baumannii [8] = assay: Antibacterial activity against Acinetobacter baumannii isolate 9383370 measured after 24 hrs by microtiter dilution method; type: functional; conditions: isolate 9383370, 24 h; outline: as §1
Acinetobacter baumannii [9] = assay: Antibacterial activity against polymyxin B/colistin-resistant Acinetobacter baumannii M89953 measured after 24 hrs by microtiter dilution method; type: functional; conditions: M89953, 24 h; outline: as §1
Acinetobacter baumannii [10] = assay: Antibacterial activity against polymyxin B/colistin-resistant Acinetobacter baumannii M89949 measured after 24 hrs by microtiter dilution method; type: functional; conditions: M89949, 24 h; outline: as §1
Acinetobacter baumannii [11] = assay: Antibacterial activity against Acinetobacter baumannii isolate 961997 measured after 24 hrs by microtiter dilution method; type: functional; conditions: isolate 961997, 24 h; outline: as §1
Acinetobacter baumannii [12] = assay: Antibacterial activity against Acinetobacter baumannii isolate 1017395 measured after 24 hrs by microtiter dilution method; type: functional; conditions: isolate 1017395, 24 h; outline: as §1
Acinetobacter baumannii [13] = assay: Antibacterial activity against Acinetobacter baumannii isolate 1007660 measured after 24 hrs by microtiter dilution method; type: functional; conditions: isolate 1007660, 24 h; outline: as §1
Acinetobacter baumannii [14] = assay: Antibacterial activity against polymyxin B/colistin-resistant Acinetobacter baumannii M89952 measured after 24 hrs by microtiter dilution method; type: functional; conditions: M89952, 24 h; outline: as §1
Acinetobacter baumannii [15] = assay: Antibacterial activity against Acinetobacter baumannii isolate 1018887 measured after 24 hrs by microtiter dilution method; type: functional; conditions: isolate 1018887, 24 h; outline: as §1
Acinetobacter baumannii [16] = assay: Antibacterial activity against Acinetobacter baumannii isolate 952654 measured after 24 hrs by microtiter dilution method; type: functional; conditions: isolate 952654, 24 h; outline: as §1
[17] = Therapeutic index, ratio of HC50 for human RBC to MIC for polymyxin B/colistin-resistant Acinetobacter baumannii M89955; type: toxicity; conditions: human red blood cells, read-out: TI; outline: as §2
[18] = Therapeutic index, ratio of HC50 for human RBC to MIC for polymyxin B/colistin-resistant Acinetobacter baumannii M89952; type: toxicity; conditions: human red blood cells, read-out: TI; outline: as §2
Acinetobacter baumannii [19] = assay: Antibacterial activity against Acinetobacter baumannii isolate 964304 measured after 24 hrs by microtiter dilution method; type: functional; conditions: isolate 964304, 24 h; outline: as §1
Acinetobacter baumannii [20] = assay: Antibacterial activity against Acinetobacter baumannii isolate 968886 measured after 24 hrs by microtiter dilution method; type: functional; conditions: isolate 968886, 24 h; outline: as §1
Acinetobacter baumannii [21] = assay: Antibacterial activity against Acinetobacter baumannii isolate 1035166 measured after 24 hrs by microtiter dilution method; type: functional; conditions: isolate 1035166, 24 h; outline: as §1
Acinetobacter baumannii [22] = assay: Antibacterial activity against polymyxin B/colistin-resistant Acinetobacter baumannii M89941 measured after 24 hrs by microtiter dilution method; type: functional; conditions: M89941, 24 h; outline: as §1
Acinetobacter baumannii [23] = assay: Antibacterial activity against Acinetobacter baumannii isolate 1035794 measured after 24 hrs by microtiter dilution method; type: functional; conditions: isolate 1035794, 24 h; outline: as §1
[24] = Therapeutic index, ratio of HC50 for human RBC to MIC for polymyxin B/colistin-resistant Acinetobacter baumannii M89941; type: toxicity; conditions: human red blood cells, read-out: TI; outline: as §2
Acinetobacter baumannii [25] = assay: Antibacterial activity against polymyxin B/colistin-resistant Acinetobacter baumannii M89963 measured after 24 hrs by microtiter dilution method; type: functional; conditions: M89963, 24 h; outline: as §1
Acinetobacter baumannii [26] = assay: Antibacterial activity against polymyxin B/colistin-resistant Acinetobacter baumannii M89955 measured after 24 hrs by microtiter dilution method; type: functional; conditions: M89955, 24 h; outline: as §1
Acinetobacter baumannii [27] = assay: Antibacterial activity against Acinetobacter baumannii isolate 977751 measured after 24 hrs by microtiter dilution method; type: functional; conditions: isolate 977751, 24 h; outline: as §1
Acinetobacter baumannii [28] = assay: Antibacterial activity against Acinetobacter baumannii isolate 981650 measured after 24 hrs by microtiter dilution method; type: functional; conditions: isolate 981650, 24 h; outline: as §1
[29] = Hemolytic activity against human RBC measured after 18 hrs by spectrophotometric method; type: ADME, cell-based, Erythrocyte; conditions: human red blood cells (erythrocytes)
Outline: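 Peptide (amount by amino acid analysis), two-fold serial dilutions at 12 concentrations up to 1000 μg/mL, with 1% human erythrocytes in PBS pH 7.4, 37 °C, 18 h. Unlysed cells removed by centrifugation (800g); hemoglobin read at 570 nm. Water-lysed cells = 100%, no-peptide cells = 0%. HC50 from plot of % lysis vs concentration (μM), average of 3 replicates.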

Acinetobacter baumannii [30] = assay: Antibacterial activity against Acinetobacter baumannii isolate 965463 measured after 24 hrs by microtiter dilution method; type: functional; conditions: isolate 965463, 24 h; outline: as §1
Acinetobacter baumannii [31] = assay: Antibacterial activity against Acinetobacter baumannii 649 measured after 24 hrs by microtiter dilution method; type: functional; conditions: Acinetobacter baumannii, 649, 24 h; outline: as §1
Acinetobacter baumannii [32] = assay: Antibacterial activity against polymyxin B/colistin-resistant Acinetobacter baumannii M89951 measured after 24 hrs by microtiter dilution method; type: functional; conditions: M89951, 24 h; outline: as §1
Acinetobacter baumannii [33] = assay: Antibacterial activity against Acinetobacter baumannii isolate 1021371 measured after 24 hrs by microtiter dilution method; type: functional; conditions: isolate 1021371, 24 h; outline: as §1
Acinetobacter baumannii [34] = assay: Antibacterial activity against Acinetobacter baumannii isolate 963659 measured after 24 hrs by microtiter dilution method; type: functional; conditions: isolate 963659, 24 h; outline: as §1
Acinetobacter baumannii [35] = assay: Antibacterial activity against Acinetobacter baumannii isolate 1010245 measured after 24 hrs by microtiter dilution method; type: functional; conditions: isolate 1010245, 24 h; outline: as §1
Acinetobacter baumannii [36] = assay: Antibacterial activity against Acinetobacter baumannii isolate 1001611 measured after 24 hrs by microtiter dilution method; type: functional; conditions: isolate 1001611, 24 h; outline: as §1
[37] = Therapeutic index, ratio of HC50 for human RBC to MIC for polymyxin B/colistin-resistant Acinetobacter baumannii M89951; type: toxicity; conditions: human red blood cells, read-out: TI; outline: as §2

CC(=O)N[C@H](CCCCN)C(=O)N[C@H](CC(C)C)C(=O)N[C@@H](CCN)C(=O)N[C@H](CO)C(=O)N[C@H](CC(C)C)C(=O)N[C@H](CC(C)C)C(=O)N[C@@H](CCN)C(=O)N[C@@H](C(=O)N[C@H](CC(C)C)C(=O)N[C@H](CO)C(=O)N[C@@H](CCN)C(=O)N[C@H](C)C(=O)N[C@H](CCCCN)C(=O)N[C@H](C)C(=O)N[C@H](C)C(=O)N[C@H](CCCCN)C(=O)N[C@H](CC(C)C)C(=O)N[C@@H](CCN)C(=O)N[C@@H](C(=O)N[C@H](CC(C)C)C(=O)N[C@H](CC(C)C)C(=O)N[C@@H](CCN)C(=O)N[C@H](C)C(=O)N[C@H](CC(C)C)C(=O)N[C@H](CO)C(=O)N[C@H](CO)C(N)=O)[C@H](C)O)[C@H](C)O (Ac-[dK][dL][Dab][dS][dL][dL][Dab][dT][dL][dS][Dab][dA][dK][dA][dA][dK][dL][Dab][dT][dL][dL][Dab][dA][dL][dS][dS]-NH2)
0.7 µM: MIC (Acinetobacter baumannii [2]) | MIC (Acinetobacter baumannii [3]) | MIC (Acinetobacter baumannii [8]) | MIC (Acinetobacter baumannii [10]) | MIC (Acinetobacter baumannii [12]) | MIC (Acinetobacter baumannii [14]) | MIC (Acinetobacter baumannii [15]) | MIC (Acinetobacter baumannii [19]) | MIC (Acinetobacter baumannii [20]) | MIC (Acinetobacter baumannii [21]) | MIC (Acinetobacter baumannii [23]) | MIC (Acinetobacter baumannii [25]) | MIC (Acinetobacter baumannii [26]) | MIC (Acinetobacter baumannii [27]) | MIC (Acinetobacter baumannii [30]) | MIC (Acinetobacter baumannii [32]) | MIC (Acinetobacter baumannii [34])
1.5 µM: MIC (Acinetobacter baumannii [11])
1.4 µM: MIC (Acinetobacter baumannii [9])
0.4 µM: MIC (Acinetobacter baumannii [1]) | MIC (Acinetobacter baumannii [6]) | MIC (Acinetobacter baumannii [13]) | MIC (Acinetobacter baumannii [16]) | MIC (Acinetobacter baumannii [22]) | MIC (Acinetobacter baumannii [28]) | MIC (Acinetobacter baumannii [31]) | MIC (Acinetobacter baumannii [33]) | MIC (Acinetobacter baumannii [35]) | MIC (Acinetobacter baumannii [36])
> 708 µM: HC50 at 18 h [29]
> 1010: selectivity ratio [4] | selectivity ratio [5] | selectivity ratio [7] | selectivity ratio [17] | selectivity ratio [18] | selectivity ratio [24] | selectivity ratio [37]
